For one test, the system named is CCRF-CEM. The experiment in a line: Antitumor activity against human CEM cells after 72 hrs by Calcein AM assay. The format is functional, cell-based. The procedure, abridged: (§1)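 Cells grown in DMEM at 37 °C under 5% CO2. Compounds added after 12 h preincubation in 96-well plates, final 0.5-170 μM, with 0.6% final DMSO, then 72 h exposure. Viable cells stained with Calcein AM for 1 h and read at 485/538 nm. IC50 (concentration lethal to 50% of cells) taken from dose-response curves. Run in quadruplicate.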

The next test deals with Nicotiana tabacum. The experiment in a line: Cytokinin activity in tobacco assessed as stimulation of callus growth at 1 umol/L relative to 6-Benzylaminopurine. It is filed as functional. The procedure, abridged: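 Stimulation of tobacco callus growth. Compounds dissolved in DMSO, brought to 10^-3 M in water and diluted into medium (DMSO ≤0.2%). Range 10^-4 to 10^-8 M, five replicates per concentration, at least three independent repeats. Activity at the optimal concentration given relative to BAP's optimal response, taken as 100.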

The next test relates to B16. The experiment in a line: Antitumor activity against mouse B16 cells after 72 hrs by Calcein AM assay. It is filed as functional, cell-based. Particulars: B16, 72 h. Summed up: as §1
In another test the test system is K562. The experiment in a line: Antitumor activity against human K562 cells after 72 hrs by Calcein AM assay. The format is functional, cell-based. The conditions noted are these: K562, 72 h. Summed up: as §1
In a further test the test system is HOS. The experiment in a line: Antitumor activity against human HOS cells after 72 hrs by Calcein AM assay. It is filed as functional, cell-based. The procedure, abridged: as §1
Another test deals with HL-60. The experiment in a line: Antitumor activity against human HL60 cells after 72 hrs by Calcein AM assay. It is filed as functional, cell-based. Particulars: HL-60, 72 h. The procedure, abridged:
as §1

The next test deals with Amaranthus. The experiment in a line: Cytokinin activity in Amaranthus cotyledons assessed as dark induction of betacyanin synthesis at 0.1 mmol/L relative to 6-Benzylaminopurine. It is filed as functional. Summed up: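 Dark induction of betacyanin in excised Amaranthus cotyledons. DMSO stock brought to 10^-3 M in water, diluted into assay medium (DMSO ≤0.2%). Tested over 10^-4 to 10^-8 M, five replicates per concentration, assay repeated at least three times. Response at the optimal concentration expressed relative to BAP at its optimum (set to 100).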

The nature of test [1]: Antitumor activity against human MCF cells after 72 hrs by Calcein AM assay. The format is functional, cell-based. The procedure, abridged: as §1
In the next test the test system is Triticum aestivum. The experiment in a line: Cytokinin activity in wheat assessed as retention of chlorophyll in excised wheat leaves at 0.1 mmol/L relative to 6-Benzylaminopurine by senescence assay. It is filed as functional. Summed up: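 Senescence assay measuring chlorophyll retention in excised wheat leaves. DMSO stocks brought to 10^-3 M with water, then diluted in assay medium to a final DMSO of at most 0.2%. Concentrations 10^-4 to 10^-8 M, quintuplicate, repeated at least three times. Response at the optimal concentration normalised to BAP optimum = 100.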

For the next test, the system named is G-361. The experiment in a line: Antitumor activity against human G361 cells after 72 hrs by Calcein AM assay. It is filed as functional, cell-based. The conditions noted are these: G-361, 72 h. Summed up: as §1
Test [2] can be described thus: Cytotoxicity against mouse NIH 3T3 cells after 72 hrs by Calcein AM assay. The format is cell-based. The conditions noted are these: NIH3T3, 72 h. The procedure, abridged:
as §1

On to `OC[C@H]1O[C@@H](n2cnc3c(NCc4ccc(F)cc4F)ncnc32)[C@H](O)[C@@H]1O`, for which the 50% inhibitory concentration (IC50) – broadly, the concentration needed to halve the response being measured – with CCRF-CEM was 7.1 µM; in the test with B16 it was > 167 µM; in the test with K562 it was 9.6 µM; in the test with HOS it was > 167 µM; in the test on HL-60 it was 3.4 µM; in [1], > 167 µM. In addition, the IC50 (in the test with G-361; in test [2]) was > 167 µM throughout. The Activity in the test with Nicotiana tabacum was determined as 96%; in the test with Amaranthus, 88%; with Triticum aestivum it was 171%.
Turning to `OC[C@H]1O[C@@H](n2cnc3c(NCc4cc(O)cc(O)c4)ncnc32)[C@H](O)[C@@H]1O`, the IC50 (in the test on K562; in the test with HOS; in test [1]; in the test with G-361) was > 167 µM each time. The Activity is reported as 31% in the test on Amaranthus and 96% in the test on Triticum aestivum.
As to `OC[C@H]1O[C@@H](n2cnc3c(NCc4c(F)ccc(F)c4F)ncnc32)[C@H](O)[C@@H]1O`, the IC50 with CCRF-CEM was 90.3 µM; with B16, > 167 µM; in the test on K562, > 167 µM; in the test with HL-60 it was 13 µM; in test [1] it was > 167 µM; in the test on G-361, > 167 µM. Moreover, the Activity in the test on Nicotiana tabacum (in the assay text read “at 10 umol/L” for “at 1 umol/L”) stood at 92%; in the test on Amaranthus it was 94%; in the test with Triticum aestivum, 133%.
Consider `COc1cc(CNc2ncnc3c2ncn3[C@@H]2O[C@H](CO)[C@@H](O)[C@H]2O)cc(OC)c1O`, for which the IC50 (with K562; with HOS; in test [1]; in the test with G-361) was > 167 µM in each case.
On to `OC[C@H]1O[C@@H](n2cnc3c(NCc4ccc(C(F)(F)F)cc4)ncnc32)[C@H](O)[C@@H]1O`, for which the IC50 (with K562; in the test with HOS; in [1]; with G-361) was > 167 µM in each case. Moreover, the Activity in the test on Amaranthus was determined as 14%; in the test with Triticum aestivum it was 52%.
For `COc1cccc(CNc2ncnc3c2ncn3[C@@H]2O[C@H](CO)[C@@H](O)[C@H]2O)c1O`, the IC50 in the test with CCRF-CEM was 0.3 µM; in the test on B16, > 167 µM; in the test with K562 it was 27.9 µM; with HOS, > 167 µM; in the test on HL-60, 0.15 µM; in test [1] it was 20.2 µM. In addition, the figures for the IC50 (in the test with G-361; in test [2]) were 148 µM and > 167 µM, respectively. For the same compound, the Activity was found to be 18% in the test with Amaranthus and 10% in the test with Triticum aestivum.
`OC[C@H]1O[C@@H](n2cnc3c(NCc4ccc(OC(F)(F)F)cc4)ncnc32)[C@H](O)[C@@H]1O`: the IC50 (in the test on K562; with HOS; in test [1]; in the test with G-361) was > 167 µM each time. Also, the Activity is 21% with Amaranthus and 3% in the test with Triticum aestivum.
For the compound `COc1cc(CNc2ncnc3c2ncn3[C@@H]2O[C@H](CO)[C@@H](O)[C@H]2O)cc(OC)c1`, the IC50 with CCRF-CEM was > 167 µM; with K562, > 167 µM; in the test with HL-60 it was 20.2 µM; in test [1] it was > 167 µM. For the same compound, the Activity with Nicotiana tabacum is reported as 11%; with Amaranthus it was 2%; with Triticum aestivum, 47%.
Regarding `OC[C@H]1O[C@@H](n2cnc3c(NCc4ccc(Cl)c(Cl)c4)ncnc32)[C@H](O)[C@@H]1O`, the IC50 was 3.8 µM in the test on CCRF-CEM; > 167 µM in the test on B16; 10.8 µM in the test on K562; > 167 µM in the test with HOS; 2 µM in the test on HL-60; 88.8 µM in test [1]. In addition, the IC50 with G-361 is 145 µM. Also, the Activity in the test on Nicotiana tabacum was found to be 17%; in the test with Amaranthus, 68%; in the test on Triticum aestivum, 151%.
For the compound `OC[C@H]1O[C@@H](n2cnc3c(NCc4cccc(OC(F)(F)F)c4)ncnc32)[C@H](O)[C@@H]1O`, the figures for the Activity with Nicotiana tabacum, with Amaranthus and with Triticum aestivum were 86%, 104% and 90%, respectively. Further, the IC50 (in the test on K562; in the test on HOS; in [1]; with G-361) was > 167 µM each time.
As for `COc1cccc(CNc2ncnc3c2ncn3[C@@H]2O[C@H](CO)[C@@H](O)[C@H]2O)c1OC`, the IC50 (in the test on CCRF-CEM; with K562; with HOS; in the test with HL-60; in [1]) was > 167 µM each time. Also, the Activity is reported as 5% in the test with Nicotiana tabacum, 21% in the test with Amaranthus and 106% in the test with Triticum aestivum.
As to `OC[C@H]1O[C@@H](n2cnc3c(NCc4cccc(I)c4)ncnc32)[C@H](O)[C@@H]1O`, the values for the Activity in the test on Nicotiana tabacum, in the test on Amaranthus and in the test with Triticum aestivum were 45%, 102% and 58%, respectively.
As for `Cc1ccccc1CNc1ncnc2c1ncn2[C@@H]1O[C@H](CO)[C@@H](O)[C@H]1O` [METRIFUDIL], the IC50 was 14 µM with CCRF-CEM; > 167 µM in the test with K562; > 167 µM in the test with HOS; 3.3 µM in the test with HL-60; > 167 µM in [1]; > 167 µM in the test on G-361. Moreover, the IC50 in test [2] was > 167 µM. In addition, the Activity in the test with Nicotiana tabacum turned out to be 98%; in the test with Amaranthus, 99%; with Triticum aestivum, 141%.
As to `OC[C@H]1O[C@@H](n2cnc3c(NCc4cc(F)cc(F)c4)ncnc32)C(O)C1O` (some centres undefined), the IC50 in the test with CCRF-CEM is 24.5 µM; with B16, > 167 µM; with K562, > 167 µM; in the test with HL-60 it was 9.1 µM; in test [1] it was > 167 µM; with G-361 it was > 167 µM. The IC50 in test [2] was > 167 µM. For the same compound, the results for the Activity with Nicotiana tabacum, with Amaranthus and in the test on Triticum aestivum were 95%, 110% and 195%, respectively.
On to `OC[C@H]1O[C@@H](n2cnc3c(NCc4ccccc4C(F)(F)F)ncnc32)C(O)C1O` (some centres undefined), for which the IC50 (in the test with K562; in the test on HOS; in test [1]; with G-361) was > 167 µM throughout. In addition, the Activity in the test on Amaranthus was 121%; in the test with Triticum aestivum, 40%.
In the case of `COc1ccc(CNc2ncnc3c2ncn3[C@@H]2O[C@H](CO)[C@@H](O)[C@H]2O)cc1O`, the IC50 (with CCRF-CEM; in the test with K562; in the test on HL-60; in [1]; in test [2]) was > 167 µM throughout. The Activity turned out to be 24% in the test on Amaranthus and 19% with Triticum aestivum.
Turning to `OC[C@H]1O[C@@H](n2cnc3c(NCc4ccccc4OC(F)(F)F)ncnc32)[C@H](O)[C@@H]1O`, the IC50 is > 167 µM with CCRF-CEM; > 167 µM in the test on B16; 81.4 µM in the test with K562; > 167 µM with HOS; > 167 µM in the test with HL-60; > 167 µM in test [1]. For the same compound, the IC50 in the test with G-361 is > 167 µM. Moreover, the Activity is 78% with Amaranthus and 61% with Triticum aestivum.
Turning to `COc1cccc(OC)c1CNc1ncnc2c1ncn2[C@@H]1O[C@H](CO)[C@@H](O)[C@H]1O`, the values for the Activity with Amaranthus and with Triticum aestivum were 54% and 68%, respectively.
On to `COc1ccc(CNc2ncnc3c2ncn3C2OC(CO)[C@@H](O)[C@H]2O)c(O)c1` (some centres undefined), for which the IC50 with CCRF-CEM was 12.8 µM; in the test on K562 it was 80.8 µM; in the test with HOS, > 167 µM; in [1], 2.2 µM. For the same compound, the Activity in the test on Amaranthus stood at 0%; in the test with Triticum aestivum, 22%.
Turning to `OC[C@H]1O[C@@H](n2cnc3c(NCc4cccc(C(F)(F)F)c4)ncnc32)[C@H](O)[C@@H]1O`, the Activity in the test on Nicotiana tabacum worked out at 85%; in the test on Amaranthus, 93%; in the test with Triticum aestivum, 95%. The IC50 (in the test on K562; in the test with HOS; in test [1]; in the test with G-361) was > 167 µM throughout.
On to `COc1cc(O)cc(OC)c1CNc1ncnc2c1ncn2[C@@H]1O[C@H](CO)[C@@H](O)[C@H]1O`, for which the IC50 (in the test with K562; in the test on HOS; in [1]; with G-361) was > 167 µM throughout. In the test with Amaranthus, the Activity was 7%.
As for `OC[C@H]1O[C@@H](n2cnc3c(NCc4cccc(O)c4O)ncnc32)[C@H](O)[C@@H]1O`, the IC50 in the test with K562 was 25.8 µM; in the test with HOS, > 167 µM; in test [1] it was 5.2 µM; in the test with G-361 it was 16.9 µM. The Activity with Amaranthus worked out at 24%; in the test on Triticum aestivum, 7%.
As to `Cc1ccc(CNc2ncnc3c2ncn3[C@@H]2O[C@H](CO)[C@@H](O)[C@H]2O)cc1`, the IC50 (with CCRF-CEM; in the test with K562; in the test with HOS; with HL-60; in [1]; in test [2]) was > 167 µM each time. The Activity with Nicotiana tabacum came out at 35%; with Amaranthus, 49%; in the test with Triticum aestivum, 54.5%.

Values taken from ChEMBL document CHEMBL1143049, “Preparation, biological activity and endogenous occurrence of N6-benzyladenosines” (Bioorg Med Chem, 2007).
